Source: ChEMBL document CHEMBL1671644, “Inhibition of human immunodeficiency virus type 1 infection by the candidate microbicide dapivirine, a nonnucleoside reverse transcriptase inhibitor” (Antimicrob Agents Chemother, 2009)
Calls of active or inactive are those of the source. The rule behind the calls is not given here.

How the values were obtained:
[1] = test system: Human immunodeficiency virus 1; test: Antiviral activity against HIV-1 SM030 harboring NNTRI 100I mutant infected in human MT4 cells assessed as inhibition of viral replication relative to HIV-1 3B; assay type: functional
How it was run: (§1)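 MT-4 cells (3 x 10^4/well) infected with site-directed mutants or recombinant clinical isolates (200 TCID50/well) with drug, cultured 3 to 5 days. Viability read by MTT colorimetric antivirogram assay. IC50 by nonlinear regression; fold change = IC50 for the test isolate / IC50 for wild-type HIV-1 IIIB tested in parallel (mean or median).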

[2] = test system: Human immunodeficiency virus 1; test: Antiviral activity against HIV-1 RF infected in human PM1 cells after 7 days by RT assay; assay type: functional, organism-based; settings: Human immunodeficiency virus 1, RF, PM1, 168 h
How it was run: (§2)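 PM-1 cells (4 x 10^4/well) were infected with HIV-1BaL or HIV-1RF (200 TCID50/ml) and cultured 7 days with drug. Replication was measured as reverse transcriptase in supernatant versus untreated wells. IC50 was obtained by nonlinear regression.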

[3] = test system: Human immunodeficiency virus 1; test: Antiviral activity against HIV-1 subtype CRF02_AG V022830 infected in human MT4 cells assessed as inhibition of viral replication relative to HIV-1 3B; assay type: functional; how it was run: as §1
[4] = test system: Human immunodeficiency virus 1; test: Antiviral activity against HIV-1 subtype CRF05_DF V022824 harboring NNRTI V106I mutant infected in human MT4 cells assessed as inhibition of viral replication relative to HIV-1 3B; assay type: functional; how it was run: as §1
[5] = test system: Human immunodeficiency virus 1; test: Antiviral activity against HIV-1 SM024 harboring NNTRI 190A mutant infected in human MT4 cells assessed as inhibition of viral replication relative to HIV-1 3B; assay type: functional; how it was run: as §1
[6] = test system: Human immunodeficiency virus 1; test: Antiviral activity against HIV-1 subtype CRF01_AE V029521 infected in human MT4 cells assessed as inhibition of viral replication relative to HIV-1 3B; assay type: functional
How it was run: (§3)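 Recombinant clinical HIV-1 isolates (200 TCID50/well) were tested in MT-4 cells (3 x 10^4/well) over 3–5 days, with an MTT viability read-out. IC50 was fitted by nonlinear regression. Fold change is the isolate IC50 divided by the HIV-1IIIB IC50, tested in parallel.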

[7] = test system: Human immunodeficiency virus 1; test: Antiviral activity against HIV-1 Bal infected in human PM1 cells assessed as inhibition of transmission of virus to premissive T cells at 100 nM
[8] = test system: Human immunodeficiency virus 1; test: Antiviral activity against HIV-1 Bal infected in human PM1 cells after 7 days by RT assay; assay type: functional, organism-based; settings: Human immunodeficiency virus 1, Bal, PM1, 168 h; how it was run: as §2
[9] = test system: Human immunodeficiency virus 1; test: Antiviral activity against HIV-1 subtype H V029523 harboring NNRTI K101Q and V179I mutant infected in human MT4 cells assessed as inhibition of viral replication relative to HIV-1 3B; assay type: functional; how it was run: as §1
[10] = test system: Human immunodeficiency virus 1; test: Antiviral activity against HIV-1 subtype H V022828 harboring NNRTI K101Q and V179I mutant infected in human MT4 cells assessed as inhibition of viral replication relative to HIV-1 3B; assay type: functional; how it was run: as §1
[11] = test system: Human immunodeficiency virus 1; test: Antiviral activity against HIV-1 SM007 harboring NNTRI 103N mutant infected in human MT4 cells assessed as inhibition of viral replication relative to HIV-1 3B; assay type: functional; how it was run: as §1
[12] = test system: Human immunodeficiency virus 1; test: Antiviral activity against HIV-1 subtype D V022832 infected in human MT4 cells assessed as inhibition of viral replication relative to HIV-1 3B; assay type: functional; how it was run: as §1
[13] = test system: Human immunodeficiency virus 1; test: Antiviral activity against HIV-1 subtype CRF01_AE V029525 infected in human MT4 cells assessed as inhibition of viral replication relative to HIV-1 3B; assay type: functional; how it was run: as §3
[14] = Cytotoxicity against human PM1 cells after 24 hrs by MTT assay; assay type: cell-based
How it was run: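 Uninfected PM-1 or TZM-bl cells were exposed to drug and viability measured by MTT dye reduction as a percentage of untreated controls. CC50 was derived by nonlinear regression.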

[15] = Cytotoxicity against human MT4 cells after 24 hrs by MTT assay; assay type: cell-based
[16] = test system: Human immunodeficiency virus 1; test: Antiviral activity against HIV-1 SM058 harboring NNTRI 227L and 106A mutant infected in human MT4 cells assessed as inhibition of viral replication relative to HIV-1 3B; assay type: functional; how it was run: as §1
[17] = test system: Human immunodeficiency virus 1; test: Antiviral activity against HIV-1 Bal infected in human TZM-bl cells after 24 hrs by luciferase reporter assay; settings: Human immunodeficiency virus 1, Bal
[18] = test system: Human immunodeficiency virus 1; test: Antiviral activity against HIV-1 Bal infected in human cervical tissue explants assessed as inhibition of dissemination of virus via migratory cells after 2 hrs; assay type: functional, organism-based
How it was run: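 Explants were pretreated with drug for 1 h, then exposed to HIV-1BaL for 2 h with drug present and washed. Cells that migrated out overnight were washed and cocultured with PM-1 cells (4 x 10^4/well) for about 10 days. Transfer was read as p24 by ELISA in coculture supernatant (detection limit 300 pg/ml). Two donors, triplicate.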

[19] = test system: Human immunodeficiency virus 1; test: Antiviral activity against HIV-1 subtype CRF01_AE V022820 infected in human MT4 cells assessed as inhibition of viral replication relative to HIV-1 3B; assay type: functional; how it was run: as §1
[20] = test system: Human immunodeficiency virus 1; test: Antiviral activity against HIV-1 subtype CRF01_AE V022822 infected in human MT4 cells assessed as inhibition of viral replication relative to HIV-1 3B; assay type: functional; how it was run: as §1
[21] = test system: Human immunodeficiency virus 1; test: Antiviral activity against HIV-1 Bal infected in 2 hrs 100 nM compound pretreated human ectocervical explant tissue assessed as prolonged inhibition of viral infection post compound removal; assay type: functional
How it was run: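 Ectocervical explants were exposed to drug (0.01–10 µM) for 2 or 24 h at 37°C and washed. They received HIV-1BaL (2 h) on day 0, 2, 4 or 6 after drug removal, with no drug present. Read-outs at 10 days post-exposure: explant p24 ELISA, tissue proviral DNA by qPCR, and p24 in migratory cell–PM-1 cocultures. Three donors (2 h) or two donors (24 h), triplicate.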

[22] = test system: Human immunodeficiency virus 1; test: Antiviral activity against HIV-1 Bal infected in 1 hr compound pretreated human ectocervical explant tissue assessed as inhibition of viral replication at 0.1 nM by RT-PCR; assay type: functional, organism-based
How it was run: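 Ectocervical explants were pretreated with drug for 1 h, then exposed to HIV-1BaL (two 50% tissue infectious doses, about 10^4 TCID50 on PM-1) for 2 h at 37°C with drug present. Explants were washed and cultured overnight, then cultured separately for 10 days. Tissue was proteinase K-digested and proviral LTR DNA measured by multiplex qPCR against β-actin (10 copies/10^5 cells sensitivity). Two donors, triplicate.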

[23] = Toxicity against human Ectocervical tissue explants at 0.0001 to 100 uM after 24 hrs by MTT assay
How it was run: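 Uninfected ectocervical explants were exposed to drug for 2 or 24 h. Viability was measured by MTT reduction per milligram of tissue relative to unexposed explants, either immediately or after overnight culture. Three or four donors, triplicate.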

[24] = test system: Human immunodeficiency virus 1; test: Antiviral activity against HIV-1 subtype B V022810 harboring NNRTI A98S andK101R mutant infected in human MT4 cells assessed as inhibition of viral replication relative to HIV-1 3B; assay type: functional; how it was run: as §1
[25] = test system: Human immunodeficiency virus 1; test: Antiviral activity against HIV-1 SM052 harboring NNTRI 101E and 103N mutant infected in human MT4 cells assessed as inhibition of viral replication relative to HIV-1 3B; assay type: functional; how it was run: as §1

Cc1cc(C)c(Nc2ccnc(Nc3ccc(C#N)cc3)n2)c(C)c1 [DAPIVIRINE]
Ratio IC50 [1]: 18
IC50 [2]: 2.4 nM
Ratio IC50 [3]: 1.6
Ratio IC50 [4]: 0.7
Ratio IC50 [5]: 1
Ratio IC50 [6]: 3.5
inhibition [7]: Active
IC50 [8]: 6 nM
Ratio IC50 [9]: 1.4
Ratio IC50 [10]: 1.5
Ratio IC50 [11]: 5
Ratio IC50 [12]: 0.7
Ratio IC50 [13]: 2.6
CC50 at 24 h [14]: 11000 nM
CC50 at 24 h [15]: 2150 nM
Ratio IC50 [16]: 8
IC50 [17]: 2.2 nM
inhibition [18]: Active
Ratio IC50 [19]: 0.9
Ratio IC50 [20]: 0.9
inhibition (INH) [21]: 90%
inhibition [22]: Active
Activity [23]: Non-toxic
Ratio IC50 [24]: 1.6
Ratio IC50 [25]: 17
